Data set [1] relates to hTERT-BJ. As to the kind of experiment: Induction of autophagy in human hTERT-BJ cells transformed with hTert, small t, shRNAs against p53 and pRb and H-RasV12-ER assessed as increase in LC3-2 to LC3-1 ratio at 5 uM after 24 hrs by immunoblot analysis relative to control. The data set is classed as functional. In short, it runs like this:
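Fully transformed BJ fibroblasts (hTert, small t, shRNAs to p53 and pRb, H-RasV12-ER) grown at 37 °C, 5% CO2 in 10% FBS medium; treated 24 h at 5 μM. Triton lysis, 14% SDS-PAGE, LC3 immunoblot; LC3-II/LC3-I band ratio relative to DMSO-treated control, under 2-fold induction deemed insignificant.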

The test system of data set [2] is hTERT-BJ. As to the kind of experiment: Inhibition of mitotic progression in human hTERT-BJ cells transformed with hTert, small t, shRNAs against p53 and pRb and H-RasV12-ER assessed as increase in phosphorylated histone H3 (Ser10) level at 5 uM after 24 hrs by immunoblot analysis relative to control. In kind it is functional. In short, it runs like this: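 Fully transformed BJ fibroblasts (hTert, small t, shRNAs to p53 and pRb, H-RasV12-ER) treated 24 h at 5 μM. Immunoblot protocol as for HeLa. pH3 (Ser10) band intensity expressed as fold of DMSO control; under 2-fold counted as insignificant.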
For orientation: Immunoblotting shows a protein as a band on a membrane.

A further data set has as its system HCT-15. Description: Antitumor activity against human HCT15 cells xenografted in BALB/c athymic nu/nu mouse assessed as tumor growth inhibition at 60 mg/kg, iv bid administered every 4 days. The data set is classed as functional, organism-based. In short, it runs like this: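 Female BALB/c nu/nu mice bearing subcutaneous HCT15 xenografts (groups of 6). Paclitaxel 60 mg/kg given via tail vein twice every 4 days in ethanol:Tween 80:5% glucose (5:15:80). Tumor volumes tracked; mean ± SEM, two-way ANOVA vs vehicle.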

Data set [3] deals with hTERT-BJ. Description: Cell cycle arrest in human hTERT-BJ cells transformed with hTert, small t, shRNAs against p53 and pRb and H-RasV12-ER assessed as accumulation at sub-G1 phase at 5 uM after 48 hrs. The data set is classed as functional, cell-based. In short, it runs like this:
(§1)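 Isogenic normal and fully transformed BJ fibroblasts (hTert, small t, shRNAs to p53 and pRb, H-RasV12-ER) exposed to 5 μM for 48 h. Percentage of cells in sub-G1 phase determined as a cell death measure.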

The next data set has as its system BJ. Description: Cell cycle arrest in human BJ cells assessed as accumulation at sub-G1 phase at 5 uM after 48 hrs. The data set is classed as cell-based. The method in brief:
as §1

Data set [4] is described as follows: Intrinsic clearance in pooled female rat liver microsomes assessed per mg protein at 3 uM preincubated for 5 mins followed by NADPH addition measured after 45 mins by LC-MS/MS method. In kind it is ADME, microsome. The conditions noted are these: read-out: CLH. The method in brief:
(§2)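 Pooled female or male rat liver microsomes (0.3 mg protein/mL) with substrate at final 3 μM in 0.1 M phosphate pH 7.4. Pre-incubated 5 min at 37 °C, then started with NADPH (final 1 mM). Sampled at 0–45 min in triplicate, quenched with cold acetonitrile plus internal standard. Parent measured by LC-MS/MS. Midazolam as positive control; no-NADPH negative control.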
On the technique in general: Microsomes from liver hold many membrane-bound enzymes, among them those of drug oxidation.

Data set [5] in a line: Half life in pooled female rat liver microsomes at 3 uM preincubated for 5 mins followed by NADPH addition measured after 45 mins by LC-MS/MS method. The data set is classed as ADME, microsome. The method in brief:
(§3)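 Pooled female or male rat liver microsomes (0.3 mg protein/mL) with 3 μM substrate in 0.1 M phosphate buffer pH 7.4, pre-incubated 5 min at 37 °C, started with 1 mM NADPH. Samples at 0-45 min quenched in cold acetonitrile with internal standard, analysed by LC-MS/MS. Triplicates; midazolam positive control, no-NADPH negative control.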

The nature of data set [6]: Half life in pooled male rat liver microsomes at 3 uM preincubated for 5 mins followed by NADPH addition measured after 45 mins by LC-MS/MS method. In kind it is ADME, microsome. The method in brief:
as §3

Data set [7] in a line: Intrinsic clearance in pooled male rat liver microsomes assessed per mg protein at 3 uM preincubated for 5 mins followed by NADPH addition measured after 45 mins by LC-MS/MS method. The data set is classed as ADME, microsome. The conditions noted are these: read-out: CLH. In short, it runs like this: as §2

The results in this text go back to ChEMBL document CHEMBL4270554, “Discovery of the cancer cell selective dual acting anti-cancer agent (Z)-2-(1H-indol-3-yl)-3-(isoquinolin-5-yl)acrylonitrile (A131)” (Eur J Med Chem, 2018).

Calls of active or inactive are those of the source.

As to `N#C/C(=C\c1cccc2cnccc12)c1c[nH]c2c(Br)cccc12`, the results for the “fold change (FC)” value in the data set with hTERT-BJ [1] and in the data set with hTERT-BJ [2] were 2.2 and 1.4, respectively.

For the compound `COc1cccc2c(/C(C#N)=C/c3cccc4cnccc34)c[nH]c12`, the “fold change (FC)” value amounted to 2.7 in the data set on hTERT-BJ [1] and 3.9 with hTERT-BJ [2].

Regarding `O=C(Nc1cccc2cnccc12)c1c[nH]c2ccccc12`, the “fold change (FC)” value with hTERT-BJ [1] is given as 0.4; with hTERT-BJ [2] it was 1.4.

For `N#C/C(=C\c1cncc2cnccc12)c1c[nH]c2ccccc12`, the “fold change (FC)” value with hTERT-BJ [1] turned out to be 1; with hTERT-BJ [2], 1.4.

In the case of `N#C/C(=C\c1cccc2cnccc12)c1c[nH]c2c(CN3CCCC3)cccc12`, the figures for the “fold change (FC)” value in the data set on hTERT-BJ [1] and with hTERT-BJ [2] were 3.7 and 0.8, respectively.

In the case of `CC(=O)O[C@H]1C(=O)[C@@]2(C)[C@H]([C@H](OC(=O)c3ccccc3)[C@]3(O)C[C@H](OC(=O)[C@H](O)[C@@H](NC(=O)c4ccccc4)c4ccccc4)C(C)=C1C3(C)C)[C@]1(OC(C)=O)CO[C@@H]1C[C@@H]2O`, the TGI result in the data set on HCT-15 is “inactive”.

With `N#C/C(=C\c1cccc2cccnc12)c1c[nH]c2ccccc12`, the “fold change (FC)” value in the data set with hTERT-BJ [1] is reported as 0.6; with hTERT-BJ [2], 1.3.

Take `Cn1cc(/C(C#N)=C/c2cccc3cnccc23)c2ccccc21`: the “fold change (FC)” value in the data set on hTERT-BJ [1] is 1.6; with hTERT-BJ [2], 1.1.

For the compound `CC(=O)Nc1ccc2[nH]cc(/C(C#N)=C/c3cccc4cnccc34)c2c1`, the figures for the “fold change (FC)” value with hTERT-BJ [1] and in the data set on hTERT-BJ [2] were 0.5 and 1.2, respectively.

As for `N#C/C(=C\c1cccc2cnccc12)c1c[nH]c2ccc(CN3CCCC3)cc12`, the “fold change (FC)” value in the data set with hTERT-BJ [1] worked out at 3.3; in the data set on hTERT-BJ [2] it was 1.

As for `COCCOc1ccc2[nH]cc(/C(C#N)=C/c3cccc4cnccc34)c2c1`, the figures for the “fold change (FC)” value in the data set on hTERT-BJ [1] and with hTERT-BJ [2] were 3.2 and 1.6, respectively. In addition, the outcome in the data set on hTERT-BJ [3] was inactive. In the data set with BJ, the Activity result is on record as “Non-Toxic”.

In the case of `N#C/C(=C\c1cccc2cnccc12)c1c[nH]c2cc(Br)ccc12`, the “fold change (FC)” value with hTERT-BJ [1] is on record as 0.7; in the data set with hTERT-BJ [2] it was 1.6.

Take `N#C/C(=C\c1cccc2cnccc12)c1c[nH]c2ccc([N+](=O)[O-])cc12`: the “fold change (FC)” value is 0.6 in the data set on hTERT-BJ [1] and 0.9 in the data set with hTERT-BJ [2].

Regarding `C(=C\c1c[nH]c2ccccc12)/c1cccc2cnccc12`, the figures for the “fold change (FC)” value in the data set with hTERT-BJ [1] and with hTERT-BJ [2] were 5.4 and 1.3, respectively. The outcome in the data set on hTERT-BJ [3] was inactive. In addition, the Activity entry in the data set on BJ is “Non-Toxic”.

For `N#C/C(=C\c1ccnc2ccccc12)c1c[nH]c2ccccc12`, the “fold change (FC)” value with hTERT-BJ [1] worked out at 0.4; in the data set with hTERT-BJ [2], 1.4.

For `N#CC(Cc1cccc2cnccc12)c1c[nH]c2ccccc12` (configuration not stated), the figures for the “fold change (FC)” value with hTERT-BJ [1] and in the data set on hTERT-BJ [2] were 0.3 and 1.2, respectively.

In the case of `N#C/C(=C\c1cccc2cnccc12)c1c[nH]c2ncccc12`, the “fold change (FC)” value in the data set on hTERT-BJ [1] worked out at 1.4; in the data set on hTERT-BJ [2] it was 1.8.

For the compound `N#C/C(=C/c1cccc2cnccc12)c1nc2ccccc2[nH]1`, the “fold change (FC)” value worked out at 1.2 with hTERT-BJ [1] and 1.1 in the data set on hTERT-BJ [2]. Also, the outcome with hTERT-BJ [3] was inactive. The Activity result in the data set with BJ is “Non-Toxic”.

For `N#C/C(=C\c1cccc2ccncc12)c1c[nH]c2ccccc12`, the “fold change (FC)” value with hTERT-BJ [1] came out at 0.7; in the data set with hTERT-BJ [2], 1.5.

The term half-life denotes the time needed for the level to fall by half in the phase considered. High values mean slow loss, low ones fast loss. With `COc1ccc2[nH]cc(/C(C#N)=C/c3cccc4cnccc34)c2c1`, the microsomal CLint at 3 µM in data set [4] came to 66 µL/min/mg; in [7] it was 106 µL/min/mg. Besides, the results for the “fold change (FC)” value in the data set on hTERT-BJ [1] and with hTERT-BJ [2] were 3.2 and 3, respectively. Besides, the half-life at 3 µM in [5] turned out to be 33.4 min; in [6], 21.8 min.

For the compound `N#C/C(=C\c1cccc2ncccc12)c1c[nH]c2ccccc12`, the “fold change (FC)” value came out at 0.7 in the data set on hTERT-BJ [1] and 10.5 with hTERT-BJ [2]. For the same compound, in the data set with hTERT-BJ [3], the outcome was Active. The Activity result in the data set with BJ was “Toxic”.

With `N#C/C(=C\c1cccnc1)c1c[nH]c2ccccc12`, the entries for the “fold change (FC)” value in the data set on hTERT-BJ [1] and in the data set with hTERT-BJ [2] were 1.1 and 1.2, respectively.

With `N#C/C(=C\c1cccc2cnccc12)c1c[nH]c2ccc(F)cc12`, the entries for the “fold change (FC)” value with hTERT-BJ [1] and in the data set on hTERT-BJ [2] were 0.5 and 0.9, respectively.

`N#C/C(=C\c1cncc2ccccc12)c1c[nH]c2ccccc12`: the “fold change (FC)” value with hTERT-BJ [1] amounted to 0.7; with hTERT-BJ [2] it was 1.3. For the same compound, the result in the data set with hTERT-BJ [3] was inactive. Besides, in the data set with BJ, the Activity entry is “Non-Toxic”.

As for `COc1ccc2c(/C(C#N)=C/c3cccc4cnccc34)c[nH]c2c1`, the entries for the “fold change (FC)” value in the data set on hTERT-BJ [1] and in the data set on hTERT-BJ [2] were 2.6 and 4.3, respectively.

As for `N#C/C(=C\c1cccc2cnccc12)c1c[nH]c2cc(CN3CCCC3)ccc12`, the “fold change (FC)” value with hTERT-BJ [1] is 5.7; with hTERT-BJ [2], 1.1.

Consider `N#C/C(=C\c1cccc2cnccc12)c1c[nH]c2ccc(Br)cc12`, for which the microsomal CLint at 3 µM in data set [4] worked out at 53 µL/min/mg; in data set [7], 118 µL/min/mg. For the same compound, the “fold change (FC)” value with hTERT-BJ [1] was determined as 4; with hTERT-BJ [2], 2.1. Also, the half-life at 3 µM in data set [5] was 43.8 min; in [6], 19.6 min.

For `NC(=O)/C(=C\c1cccc2cnccc12)c1c[nH]c2ccccc12`, the “fold change (FC)” value in the data set with hTERT-BJ [1] is 0.6; in the data set with hTERT-BJ [2], 1.3.

Regarding `N#C/C(=C\c1cccc2cnccc12)c1n[nH]c2ccccc12`, the entries for the “fold change (FC)” value in the data set with hTERT-BJ [1] and in the data set with hTERT-BJ [2] were 2 and 1.4, respectively.

For `N#C/C(=C\c1cccc2cnccc12)c1c[nH]c2ccc(OCCC3OCCO3)cc12`, the figures for the “fold change (FC)” value with hTERT-BJ [1] and in the data set with hTERT-BJ [2] were 0.7 and 1, respectively.

Take `N#C/C(=C\c1cccc2cnccc12)c1c[nH]c2cccc(Br)c12`: the entries for the “fold change (FC)” value in the data set with hTERT-BJ [1] and in the data set with hTERT-BJ [2] were 0.5 and 1.1, respectively.

`N#C/C(=C\c1cccc2cnccc12)c1c[nH]c2ccc(Cl)cc12`: the entries for the “fold change (FC)” value in the data set on hTERT-BJ [1] and in the data set on hTERT-BJ [2] were 2 and 1.4, respectively.

For the compound `Cc1[nH]c2ccccc2c1/C(C#N)=C/c1cccc2cnccc12`, the “fold change (FC)” value is recorded as 0.7 in the data set on hTERT-BJ [1] and 1.1 with hTERT-BJ [2].

For `N#C/C(=C\c1cccc2cnccc12)c1c[nH]c2ccc(OCCCN3CCCC3)cc12`, the results for the “fold change (FC)” value in the data set with hTERT-BJ [1] and with hTERT-BJ [2] were 6 and 0.9, respectively. In the data set on hTERT-BJ [3], the outcome was inactive. For the same compound, the Activity entry with BJ is given as “Non-Toxic”.
